Laboratory results as given in ChEMBL document CHEMBL3085764, “Azole-carbodithioate hybrids as vaginal anti-Candida contraceptive agents: design, synthesis and docking studies” (Eur J Med Chem, 2013).
In brackets after ≈: the same amount, converted by molar mass.

What was measured:
[1] = test system: Candida albicans; test: Antifungal activity against Candida albicans after 48 hrs by broth microdilution technique; format: functional, organism-based
Outline: (§1)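 MIC by broth microdilution following NCCLS guidelines, in RPMI 1640 buffered with MOPS. Starting inoculum 1-5 × 10^3 CFU/mL. Plates incubated at 35 °C. MIC and IC50 read spectrophotometrically at 492 nm after 48 h.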

[2] = Spermicidal activity in human semen assessed as sperm immobilization at 0.1 % w/v up to 30 seconds by phase contrast microscopy; format: functional
[3] = test system: Candida parapsilosis; test: Antifungal activity against Candida parapsilosis ATCC 22019 after 48 hrs by broth microdilution technique; format: functional, organism-based; conditions: Lodderomyces parapsilosis, ATCC 22019, 48 h; outline: as §1
[4] = test system: Candida albicans; test: Antifungal activity against Candida albicans clinical isolate CDRI after 48 hrs by broth microdilution technique; format: functional, organism-based; outline: as §1
[5] = test system: Staphylococcus aureus; test: Antibacterial activity against Staphylococcus aureus ATCC 25923 after 48 hrs by broth microdilution technique; format: functional; conditions: ATCC 25923, 48 h
Outline: (§2)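 Broth microdilution following NCCLS guidelines in Mueller Hinton broth. Inoculum held at 1-5 × 10^3 cfu/mL. Plates incubated at 35 °C in a moist, dark chamber for 48 h. MIC and IC50 read spectrophotometrically at 492 nm.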

[6] = test system: Candida albicans; test: Antifungal activity against Candida albicans ATCC 10231 after 48 hrs by broth microdilution technique; format: functional, organism-based; conditions: ATCC 10231, 48 h; outline: as §1
[7] = test system: Trichophyton mentagrophytes; test: Antifungal activity against Trichophyton mentagrophytes after 48 hrs by broth microdilution technique; format: functional, organism-based; outline: as §1
[8] = test system: Sporothrix schenckii; test: Antifungal activity against Sporothrix schenckii after 48 hrs by broth microdilution technique; format: functional, organism-based; outline: as §1
[9] = Spermicidal activity in human semen assessed as sperm immobilization at 1.0 % w/v up to 30 seconds by phase contrast microscopy; format: functional
[10] = test system: Candida albicans; test: Antifungal activity against Candida albicans MTCC 183 after 48 hrs by broth microdilution technique; format: functional, organism-based; conditions: MTCC 183, 48 h; outline: as §1
[11] = test system: Klebsiella pneumoniae; test: Antibacterial activity against Klebsiella pneumoniae after 48 hrs by broth microdilution technique; format: functional; outline: as §2
[12] = test system: Candida albicans; test: Antifungal activity against Candida albicans clinical isolate after 48 hrs by broth microdilution technique; format: functional, organism-based; outline: as §1
[13] = test system: Cryptococcus neoformans; test: Antifungal activity against Cryptococcus neoformans after 48 hrs by broth microdilution technique; format: functional, organism-based; outline: as §1
[14] = test system: Pseudomonas aeruginosa; test: Antibacterial activity against Pseudomonas aeruginosa ATCC BAA-427 after 48 hrs by broth microdilution technique; format: functional; conditions: ATCC BAA-427, 48 h; outline: as §2
[15] = test system: Trichomonas vaginalis; test: Trichomonacidal activity against Trichomonas vaginalis after 48 hrs by trypan blue exclusion assay; format: functional; conditions: read-out: MEC
Outline: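 T. vaginalis in log phase, grown in TYM with 10% FCS, vitamin mixture and penicillin/streptomycin at 37 °C. DMSO stocks ([…]) serially diluted in TYM down to 0.1 µg/mL; DMSO/TYM vehicle controls. 5 × 10^4 trophozoites added and incubated anaerobically at 37 °C. Viability checked by trypan blue from 3 to 48 h. MIC = lowest concentration killing all cells by 48 h. Three repeats.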

[16] = test system: Escherichia coli; test: Antibacterial activity against Escherichia coli ATCC 9637 after 48 hrs by broth microdilution technique; format: functional; conditions: ATCC 9637, 48 h; outline: as §2
[17] = test system: Aspergillus fumigatus; test: Antifungal activity against Aspergillus fumigatus after 48 hrs by broth microdilution technique; format: functional, organism-based; outline: as §1

Row | SMILES | IC50 [1] [µg/mL] | Activity [2] [%] | IC50 [3] [µg/mL] | IC50 [4] [µg/mL] | MIC [5] [µg/mL] | IC50 [6] [µg/mL] | IC50 [7] [µg/mL] | IC50 [8] [µg/mL] | Activity [9] [%] | IC50 [10] [µg/mL] | MIC [11] [µg/mL] | IC50 [12] [µg/mL] | IC50 [13] [µg/mL] | MIC [14] [µg/mL] | minimal effective concentration [15] [µg/mL] | MIC [16] [µg/mL] | IC50 [17] [µg/mL]
1 | CCCCCCCCSC(=S)n1ccnc1C | 7.21 (≈ 26.7 µM) | 100 | > 50 | 19 (≈ 70.4 µM) | ≥ 50 | > 50 | > 50 | 4.47 (≈ 16.5 µM) | 100 | > 50 | ≥ 50 | > 50 | > 50 | ≥ 50 | > 200 | ≥ 50 | > 50
2 | CCCCCCCCCCCCCCCCSC(=S)n1ccnc1C | > 50 | 0 | > 50 | > 50 | ≥ 50 | > 50 | 7.07 (≈ 18.5 µM) | > 50 | 95 | > 50 | ≥ 50 | > 50 | > 50 | ≥ 50 | > 200 | ≥ 50 | > 50
3 | C=CCSC(=S)n1cncn1 | 2.53 (≈ 13.7 µM) | 0 | > 50 | 45.5 (≈ 246 µM) | ≥ 50 | > 50 | > 50 | 5.78 (≈ 31.2 µM) | 100 | > 50 | ≥ 50 | > 50 | > 50 | ≥ 50 | > 200 | ≥ 50 | > 50
4 | N#CCCCSC(=S)n1cnc2ccccc21 | > 50 | 0 | > 50 | 3.86 (≈ 14.8 µM) | ≥ 50 | > 50 |  |  | 100 | > 50 | ≥ 50 | > 50 | > 50 | ≥ 50 | > 200 | ≥ 50 | > 50
5 | C=CCSC(=S)n1cnc2ccccc21 | > 50 | 0 | > 50 | 39.3 (≈ 168 µM) | ≥ 50 | > 50 | > 50 |  | 100 | 40.1 (≈ 171 µM) | ≥ 50 | > 50 | > 50 | ≥ 50 | > 200 | ≥ 50 | > 50
6 | CCCCSC(=S)n1cnc2ccccc21 | 6.39 (≈ 25.5 µM) | 0 | > 50 | 37.4 (≈ 149 µM) | ≥ 50 | > 50 | 1.4 (≈ 5.59 µM) | > 50 | 100 | 21.8 (≈ 87.1 µM) | ≥ 50 | > 50 | > 50 | ≥ 50 | > 200 | ≥ 50 | > 50
7 | CCCCCCCCSC(=S)n1cnc2ccccc21 | > 50 | 0 | > 50 | > 50 | ≥ 50 | > 50 | > 50 | > 50 | 95 | > 50 | ≥ 50 | > 50 | > 50 | ≥ 50 | > 200 | ≥ 50 | > 50
8 | Cn1nnc2ccccc21 | > 50 | 0 | > 50 | > 50 | ≥ 50 | > 50 | > 50 | 1.58 (≈ 11.9 µM) | 0 | > 50 | ≥ 50 | > 50 | > 50 | ≥ 50 | > 200 | ≥ 50 | > 50
9 | OC(Cn1cncn1)(Cn1cncn1)c1ccc(F)cc1F [FLUCONAZOLE] |  |  | 0.46 (≈ 1.5 µM) |  |  |  | 0.06 (≈ 0.196 µM) | 0.08 (≈ 0.261 µM) |  | 0.21 (≈ 0.686 µM) |  |  |  |  |  |  | 0.38 (≈ 1.24 µM)
10 | Cc1ncc([N+](=O)[O-])n1CCO [METRONIDAZOLE] |  | 0 |  |  |  |  |  |  | 0 |  |  |  |  |  | 2 |  | 
